Legend:
[1] = Acute toxicity in mice, after intraperitoneal administration.; type: organism-based; settings: mouse, in vivo, ip
In short: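 Mice, groups of 10, given compound suspended in 1% methylcellulose ip at 10 mL/kg, then housed with food and water ad libitum. Observed hourly up to 6 h; deaths recorded at 24 and 48 h.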

[2] = test system: Mus musculus; assay: Prevention of tetrabenazine (TBZ)-induced ptosis in mice after intraperitoneal administration.; type: functional, organism-based
In short: (§1)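 Mice given compound ip in 1% methylcellulose (10 mL/kg), 30 min before tetrabenazine 40 mg/kg base ip; solvent+TBZ control per test. Ptosis scored 30 min after TBZ (+1 min) as 100/50/0% (closed/half/open), not normalized.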

[3] = organism: Rattus norvegicus; assay: Compound was tested for inhibition of uptake of [14C]norepinephrine (NE) into rat brain hypothalamus, in vitro; Not determined.; type: functional
In short: (§2)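 Rat brain synaptosomes (Whittaker method) incubated with labelled monoamine (1 × 10^-7 mol final) at 37 °C with or without drug. [14C]NE and [14C]5-HT uptake in Krebs-Henseleit bicarbonate pH 7.4 with 11 mmol glucose; [3H]DA uptake in phosphate buffer, corpus striatum synaptosomes. Time: 5 min whole brain, 10 min hypothalamus. Nonspecific binding at 0 °C; membrane filtration, scintillation counting; IC50 from 3–4 concentrations, at least triplicate.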

[4] = organism: Rattus norvegicus; assay: Compound was tested for inhibition of uptake of [14C]5-HT (5-HT) into rat whole brain, in vitro; Not determined.; type: functional; in short: as §2
[5] = test system: Mus musculus; assay: Prevention of tetrabenazine induced ptosis in mice following i.p. administration.; type: functional; settings: ip; in short: as §1
[6] = Therapeutic index (TI), ratio of LD50 and ED50 (TBZ) in mice after i.p. administration; settings: mouse, in vivo, ip
[7] = organism: Rattus norvegicus; assay: Compound was tested for inhibition of uptake of [14C]norepinephrine (NE) into rat brain hypothalamus, in vitro.; type: functional; in short: as §2
[8] = organism: Rattus norvegicus; assay: Compound was tested for inhibition of uptake of [14C]5-HT (5-HT) into rat whole brain, in vitro.; type: functional; in short: as §2

SMILES | LD50 [1] [mg/kg] | ED50 [2] | further results
Cc1ccc([C@H]2c3cc(O)ccc3[C@H]3NCCC[C@@H]23)cc1 | 34 | No activity detected up to a dose of 1/5 LD50 ip in mice | 
Cc1ccc([C@H]2c3ccccc3[C@@H]3[C@H]2CCCN3C)cc1 | < 1 | No activity detected up to a dose of 1/5 LD50 ip in mice | 
Oc1ccc([C@H]2c3ccccc3[C@H]3NCCC[C@@H]23)cc1 |  |  | IC50 [3]: No compound available; IC50 [4]: No compound available
CN1CCC[C@H]2[C@@H](c3ccc(F)cc3)c3ccccc3[C@H]21 | 22 | No activity detected up to a dose of 1/5 LD50 ip in mice | 
COc1cc2c(cc1OC)[C@@H]1[C@@H](CCCN1C)[C@@H]2c1ccccc1 |  |  | IC50 [3]: No compound available; IC50 [4]: No compound available
Cc1cccc([C@@H]2c3ccccc3[C@@H]3[C@H]2CCCN3C)c1 | 134 |  | ED50 [5]: 5 mg/kg
COc1ccc([C@H]2c3ccccc3[C@@H]3[C@H]2CCCN3C)cc1 |  |  | IC50 [3]: No compound available; IC50 [4]: No compound available
CN(C)c1ccc([C@@H]2c3cc(O)ccc3[C@H]3NCCC[C@@H]23)cc1 | 159 | No activity detected up to a dose of 1/5 LD50 ip in mice | 
COc1ccc2c(c1)[C@@H](c1ccc(N)cc1)[C@@H]1CCCN[C@H]21 | 60 |  | ED50 [5]: 1 mg/kg; selectivity ratio [6]: 60
Cc1ccc([C@@H]2c3cc(O)ccc3[C@@H]3[C@H]2CCCN3C)cc1 | 187 | No activity detected up to a dose of 1/5 LD50 ip in mice | 
CN1CCC[C@H]2[C@@H](c3ccc(N)cc3)c3ccccc3[C@H]21 | 7 |  | ED50 [5]: 0.5 mg/kg; selectivity ratio [6]: 14
Cc1ccccc1[C@@H]1c2ccccc2[C@H]2NCCC[C@@H]12 | 80 | No activity detected up to a dose of 1/5 LD50 ip in mice | 
COc1cc2c(cc1OC)[C@H]1NCCC[C@H]1[C@H]2c1ccccc1 | 70 | No activity detected up to a dose of 1/5 LD50 ip in mice | 
CNCCCN1c2ccccc2CCc2ccccc21 [DESIPRAMINE] |  |  | IC50 [7]: 25 nM; IC50 [8]: 11 nM
COc1cc2c(cc1OC)[C@H]1NCCC[C@H]1[C@@H]2c1ccccc1 |  |  | IC50 [3]: No compound available; IC50 [4]: No compound available
Cc1ccc([C@H]2c3cc(O)ccc3[C@@H]3[C@H]2CCCN3C)cc1 | 9 | No activity detected up to a dose of 1/5 LD50 ip in mice | 
CN1CCC[C@H]2[C@@H](c3ccccc3F)c3ccccc3[C@H]21 | 8 | No activity detected up to a dose of 1/5 LD50 ip in mice | 
COc1ccc2c(c1)[C@H](c1ccc(C)cc1)[C@@H]1CCCN(C)[C@H]21 | 6 | No activity detected up to a dose of 1/5 LD50 ip in mice | 
Cc1cccc([C@@H]2c3ccccc3[C@H]3NCCC[C@@H]23)c1 | 21 |  | ED50 [5]: 0.3 mg/kg
Nc1ccc([C@H]2c3cc(O)ccc3[C@H]3NCCC[C@@H]23)cc1 | 85 | No activity detected up to a dose of 1/5 LD50 ip in mice | 
COc1ccc2c(c1)[C@@H](c1ccc(C(C)C)cc1)[C@@H]1CCCN[C@H]21 |  |  | IC50 [3]: No compound available; IC50 [4]: No compound available
Cc1ccc([C@@H]2c3ccccc3[C@H]3NCCC[C@@H]23)cc1 | 60 |  | ED50 [5]: 1 mg/kg; selectivity ratio [6]: 60
COc1ccc2c(c1)[C@H](c1ccc(C)cc1)[C@@H]1CCCN[C@H]21 | 54 | No activity detected up to a dose of 1/5 LD50 ip in mice | 
Cc1ccccc1[C@H]1c2ccccc2[C@H]2NCCC[C@@H]12 | 52 | No activity detected up to a dose of 1/5 LD50 ip in mice | 
COc1ccc2c(c1)[C@H](c1ccc(N)cc1)[C@@H]1CCCN[C@H]21 | 50 | No activity detected up to a dose of 1/5 LD50 ip in mice | 
COc1cc2c(cc1OC)[C@H]1NCCC[C@H]1[C@@H]2c1cccnc1 |  |  | IC50 [3]: No compound available; IC50 [4]: No compound available
Cc1ccc([C@H]2c3ccccc3[C@H]3NCCC[C@@H]23)cc1 | 120 |  | ED50 [5]: 20 mg/kg; selectivity ratio [6]: 6
Cc1ccccc1[C@H]1c2ccccc2[C@@H]2[C@H]1CCCN2C | 22 | No activity detected up to a dose of 1/5 LD50 ip in mice | 

SMILES | LD50 [1] [mg/kg] | ED50 [2] | further results
COc1ccc2c(c1)[C@@H](c1ccc(N(C)C)cc1)[C@@H]1CCCN[C@H]21 |  |  | IC50 [3]: No compound available; IC50 [4]: No compound available
COc1cc2c(cc1OC)[C@H]1NCCC[C@H]1[C@H]2c1ccc(N)cc1 | 94 | No activity detected up to a dose of 1/5 LD50 ip in mice | 
COc1cc2c(cc1OC)[C@H]1NCCC[C@H]1[C@@H]2c1ccc(N)cc1 |  |  | IC50 [3]: No compound available; IC50 [4]: No compound available
Cc1ccc([C@H]2c3ccccc3[C@H]3NCCC[C@@H]23)cc1N | 45 | No activity detected up to a dose of 1/5 LD50 ip in mice | 
Nc1cccc([C@H]2c3ccccc3[C@H]3NCCC[C@@H]23)c1 | 28 |  | ED50 [5]: 2 mg/kg
CCCCOc1ccc([C@H]2c3ccccc3[C@H]3NCCC[C@@H]23)cc1 |  |  | IC50 [3]: No compound available; IC50 [4]: No compound available
Cc1cccc([C@H]2c3ccccc3[C@@H]3[C@H]2CCCN3C)c1 | 5 | No activity detected up to a dose of 1/5 LD50 ip in mice | 
COc1cc2c(cc1OC)[C@@H]1[C@@H](CCCN1C)[C@H]2c1ccccc1 | 70 | No activity detected up to a dose of 1/5 LD50 ip in mice | 
CN(C)c1ccc([C@H]2c3cc(O)ccc3[C@H]3NCCC[C@@H]23)cc1 | 67 | No activity detected up to a dose of 1/5 LD50 ip in mice | 
FC(F)(F)c1ccccc1[C@H]1c2ccccc2[C@H]2NCCC[C@@H]12 | 24 | No activity detected up to a dose of 1/5 LD50 ip in mice | 
COc1ccc2c(c1)[C@@H](c1ccc(C)cc1)[C@@H]1CCCN[C@H]21 |  |  | IC50 [3]: No compound available; IC50 [4]: No compound available
COc1ccc2c(c1)[C@@H](c1ccc(C)cc1)[C@@H]1CCCN(C)[C@H]21 | 67 | No activity detected up to a dose of 1/5 LD50 ip in mice | 
Cc1ccc([C@@H]2c3ccccc3[C@H]3NCCC[C@@H]23)cc1N | 40 |  | ED50 [5]: 2 mg/kg; selectivity ratio [6]: 20
CCCCOc1ccc([C@H]2c3ccccc3[C@@H]3[C@H]2CCCN3C)cc1 |  |  | IC50 [3]: No compound available; IC50 [4]: No compound available
CCCN1CCC[C@H]2[C@@H](c3ccccc3)c3ccccc3[C@H]21 | 90 | No activity detected up to a dose of 1/5 LD50 ip in mice | 
CC(C)c1ccc([C@@H]2c3cc(O)ccc3[C@H]3NCCC[C@@H]23)cc1 | 50 | No activity detected up to a dose of 1/5 LD50 ip in mice | 
CN1CCC[C@H]2[C@@H](c3ccccc3)c3ccccc3[C@H]21 | 36 | No activity detected up to a dose of 1/5 LD50 ip in mice | 
Cc1cccc([C@H]2c3ccccc3[C@H]3NCCC[C@@H]23)c1 | 34 | No activity detected up to a dose of 1/5 LD50 ip in mice | 
COc1ccc2c(c1)[C@H](c1ccc(N(C)C)cc1)[C@@H]1CCCN[C@H]21 | 48 | No activity detected up to a dose of 1/5 LD50 ip in mice | 
Fc1ccccc1[C@H]1c2ccccc2[C@H]2NCCC[C@@H]12 | 71 | No activity detected up to a dose of 1/5 LD50 ip in mice | 
c1ccc2c(c1)[C@H](c1ccncc1)[C@@H]1CCCN[C@H]21 |  |  | IC50 [3]: No compound available; IC50 [4]: No compound available
Nc1cccc([C@@H]2c3ccccc3[C@H]3NCCC[C@@H]23)c1 | 40 |  | ED50 [5]: 2 mg/kg; selectivity ratio [6]: 20
c1ccc([C@H]2c3ccccc3[C@H]3NCCC[C@@H]23)cc1 | 50 | No activity detected up to a dose of 1/5 LD50 ip in mice | 
CC(C)c1ccc([C@H]2c3cc(O)ccc3[C@H]3NCCC[C@@H]23)cc1 | 90 | No activity detected up to a dose of 1/5 LD50 ip in mice | 
CN1CCC[C@H]2[C@@H](c3ccc(O)cc3)c3ccccc3[C@H]21 |  |  | IC50 [3]: No compound available; IC50 [4]: No compound available
Fc1ccc([C@H]2c3ccccc3[C@H]3NCCC[C@@H]23)cc1 | 61 | No activity detected up to a dose of 1/5 LD50 ip in mice | 
Cc1ccccc1[C@@H]1c2ccccc2[C@@H]2[C@H]1CCCN2C | 106 |  | ED50 [5]: > 40 mg/kg

— ChEMBL document CHEMBL1122631, “2,3,4,4a,5,9b-Hexahydro-1H-indeno[1,2-b]pyridines: potential antidepressants” (J Med Chem, 1984)
